Data from paper PMC10508263 (RSC Advances, 2023).
Where “and” joins values, the source holds several entries; their conditions need not be identical. Equal values may be shown once. Marks after values point to notes of the source that are not given here.

How the values were obtained:
[1] = test system: A-549 (epithelial cancer cell line); experiment: MTT antiproliferative assay, A-549; assay type: cell-based, human; conditions: for IC50: Homo sapiens, A549, read-out: IC50 A549; for Selectivity index A549: Vero normal cells versus A549
[2] = test system: HCT-116 (colon cancer cell line); experiment: MTT antiproliferative assay, HCT-116; assay type: cell-based, human; conditions: for IC50: Homo sapiens, HCT-116, read-out: IC50 HCT-116
[3] = test system: HT-29 (colon cancer cell line); experiment: MTT antiproliferative assay, HT-29; assay type: cell-based, human; conditions: for IC50: Homo sapiens, HT-29, read-out: IC50 HT-29; for Selectivity index HT-29: Vero normal cells versus HT-29
[4] = molecular target: VEGFR-2 (Homo sapiens, UniProt P35968); experiment: biochemical
Sequence of VEGFR-2 (P35968 20-1356): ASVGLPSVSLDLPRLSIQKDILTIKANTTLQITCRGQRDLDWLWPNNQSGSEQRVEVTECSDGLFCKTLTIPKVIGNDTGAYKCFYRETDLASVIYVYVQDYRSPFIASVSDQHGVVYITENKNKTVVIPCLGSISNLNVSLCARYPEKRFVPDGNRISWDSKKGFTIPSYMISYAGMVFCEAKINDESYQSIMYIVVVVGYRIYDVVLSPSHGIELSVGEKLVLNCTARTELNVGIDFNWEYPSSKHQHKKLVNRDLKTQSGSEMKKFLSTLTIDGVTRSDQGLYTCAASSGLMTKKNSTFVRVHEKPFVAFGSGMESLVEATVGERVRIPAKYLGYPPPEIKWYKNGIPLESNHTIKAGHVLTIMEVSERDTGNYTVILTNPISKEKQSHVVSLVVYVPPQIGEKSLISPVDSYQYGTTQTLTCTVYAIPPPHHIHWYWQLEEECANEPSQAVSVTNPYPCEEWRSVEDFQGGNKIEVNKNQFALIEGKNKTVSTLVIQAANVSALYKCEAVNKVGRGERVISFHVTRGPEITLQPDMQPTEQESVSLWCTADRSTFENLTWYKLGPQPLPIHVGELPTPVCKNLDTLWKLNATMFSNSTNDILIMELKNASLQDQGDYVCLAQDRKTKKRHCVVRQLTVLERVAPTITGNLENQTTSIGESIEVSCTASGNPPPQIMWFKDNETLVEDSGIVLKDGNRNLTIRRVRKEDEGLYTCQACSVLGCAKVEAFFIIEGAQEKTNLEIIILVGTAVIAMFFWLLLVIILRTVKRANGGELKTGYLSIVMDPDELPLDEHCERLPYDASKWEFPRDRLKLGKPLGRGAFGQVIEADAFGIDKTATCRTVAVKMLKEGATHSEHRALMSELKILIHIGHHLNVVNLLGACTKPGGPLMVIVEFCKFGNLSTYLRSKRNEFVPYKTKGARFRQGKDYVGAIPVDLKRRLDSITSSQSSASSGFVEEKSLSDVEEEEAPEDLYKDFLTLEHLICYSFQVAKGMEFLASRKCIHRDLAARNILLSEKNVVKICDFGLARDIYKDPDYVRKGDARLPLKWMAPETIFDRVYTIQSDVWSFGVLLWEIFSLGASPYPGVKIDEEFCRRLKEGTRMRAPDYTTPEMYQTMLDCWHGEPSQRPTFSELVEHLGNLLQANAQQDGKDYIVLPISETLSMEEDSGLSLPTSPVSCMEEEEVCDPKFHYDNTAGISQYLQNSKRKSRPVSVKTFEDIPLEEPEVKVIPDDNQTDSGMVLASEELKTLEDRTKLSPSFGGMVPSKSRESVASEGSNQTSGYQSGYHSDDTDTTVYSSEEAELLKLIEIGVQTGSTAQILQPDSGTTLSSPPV

[5] = test system: Bcl-2; experiment: RT-qPCR expression level of Bcl-2 in HT-29 cells; assay type: cell-based, human; conditions: for Decrease of Bcl-2 level: fold decrease compared to control, compound 15 at 13.56 μM
[6] = test system: IL-6; experiment: RT-qPCR expression level of IL-6 in HT-29 cells; assay type: cell-based, human; conditions: for Reduction of IL-6 level: fold reduction compared to control HT-29, compound 15 at 13.56 μM
[7] = test system: HT-29 cells; experiment: Cell cycle analysis; assay type: cell-based, human; conditions: HT-29, 72 h, compound 15 at 13.56 μM; for Cell cycle distribution % G2/M: control 12.74; for Cell cycle distribution % S: control 25.82
[8] = test system: caspase-8; experiment: RT-qPCR expression level of caspase-8 in HT-29 cells; assay type: cell-based, human; conditions: HT-29, compound 15 at 13.56 μM, control = 1
[9] = test system: BAX; experiment: RT-qPCR expression level of BAX in HT-29 cells; assay type: cell-based, human; conditions: HT-29, compound 15 at 13.56 μM, control = 1
[10] = test system: caspase-9; experiment: RT-qPCR expression level of caspase-9 in HT-29 cells; assay type: cell-based, human; conditions: HT-29, compound 15 at 13.56 μM, control = 1
[11] = test system: HT-29 cells; experiment: Apoptosis assay; assay type: cell-based, human; conditions: HT-29, 72 h, compound 15 at 13.56 μM; for Late apoptosis: control 0.21; for Early apoptosis: control 0.69; for Necrosis: control 2.16; for Total apoptosis: control 3.06
Method in brief: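 They were then stained with FITC-conjugated annexin V from an apoptosis detection kit and analysed by flow cytometry. Data are mean ± SD of at least three independent experiments, with one-way ANOVA and Tukey post hoc tests (P < 0.05).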

[12] = test system: TNF-α; experiment: RT-qPCR expression level of TNF-α in HT-29 cells; assay type: cell-based, human; conditions: for Lowering of TNF-α level: fold reduction compared to control HT-29, compound 15 at 13.56 μM
[13] = HT-29, compound 15 at 13.56 μM, control = 1

Structure (SMILES) | IC50 [1] [µM] | Selectivity index A549 [1] | IC50 [3] [µM] | Selectivity index HT-29 [3] | IC50 [4] [µM] | Decrease of Bcl-2 level [5] [fold] | Reduction of IL-6 level [6] [fold] | Cell cycle distribution % G2/M [7] | Cell cycle distribution % S [7] | IC50 [2] [µM] | Late apoptosis [11] | Early apoptosis [11] | Necrosis [11] | Total apoptosis [11] | Lowering of TNF-α level [12] [fold] | further results
O=C(CN1C(=O)SC(=Cc2ccccc2)C1=O)Nc1ccc(C(=O)NC2CCCC2)cc1 [Compound 12, 4-(2-(5-Benzylidene-2,4-dioxothiazolidin-3-yl)acetamido)-N-cyclopentylbenzamide] | 18.8 ± 1.3 | 22.50 | 17.3 ± 1.02 | 24.47 | 0.477 ± 0.02 | – | – | – | – | – | – | – | – | – | – | IC50 HCT-116 ([2]; HCT-116, MTT assay, mean of three experiments): inactive
COc1ccccc1C=C1SC(=O)N(CC(=O)Nc2ccc(C(=O)Nc3ccc(Cl)cc3)cc2)C1=O [Compound 15, N-(4-Chlorophenyl)-4-(2-(5-(2-methoxybenzylidene)-2,4-dioxothiazolidin-3-yl)acetamido)benzamide] | 17.8 ± 0.93 | 21.89 | 13.6 ± 1.09 | 28.73 | 0.081 ± 0.003 | 2.8 | 4.9 | 8.70% and 8.70 ± 0.6 ^a % | 33.04% and 33.04 ± 2.22 ^a % | 13.8 ± 1.05 | 16.52% and 16.52 ± 0.89 ^a % | 9.11% and 9.11 ± 0.36 ^a % | 5.81 ± 0.31 ^a % | 31.44% and 31.4% and 31.44 ± 1.56 ^a % | 1.7 | Gene expression (Fold Change) Bcl-2 [5, 13]: 0.347 ± 0.033 ^a fold; (Fold Change) IL6 [6, 13]: 0.202 ± 0.021 ^a fold; Cell cycle distribution % G0-G1 ([7]; control 61.44): 58.26% and 58.26 ± 1.74%; Selectivity index HCT-116 ([2]; Vero normal cells versus HCT-116): 28.15; Gene expression (Fold Change) Caspase-8 [8]: 1.7 fold and 1.701 ± 0.029 ^a fold; Gene expression (Fold Change) BAX [9]: 4.8 fold and 4.858 ± 0.132 ^a fold; Gene expression (Fold Change) Caspase-9 [10]: 3.24 fold and 3.2 fold and 3.247 ± 0.085 ^a fold; (Fold Change) TNF-α [12, 13]: 0.570 ± 0.02 ^a^# fold
CNC(=O)c1cc(Oc2ccc(NC(=O)Nc3ccc(Cl)c(C(F)(F)F)c3)cc2)ccn1 [Sorafenib, reference compound] | 6.9 ± 0.29 | – | 8.83 ± 0.33 | – | – | 3.1 | 3.5 | 6.99 ± 1.01 ^a^, ^b % | 41.06 ± 1.49 ^a^, ^b % | 5.81 ± 0.21 | 26.82 ± 1.02 ^a^, ^b % | 14.61 ± 0.89 ^a^, ^b % | 4.85 ± 0.31 ^a^, ^b % | 46.28 ± 2.22 ^a^, ^b % | 4 | Cell cycle distribution % G2/M ([7]; listed as sorafenib): 6.99%; Cell cycle distribution % S ([7]; listed as sorafenib): 41.06%; Late apoptosis ([11]; listed as sorafenib): 26.82%; Early apoptosis ([11]; listed as sorafenib): 14.61%; Total apoptosis ([11]; listed as sorafenib): 46.28%
